# Reference: ChEMBL document CHEMBL1914345 (Bioorg Med Chem Lett, 2011)
# Experiments:
# [1] = Inhibition of retinal rod CNGA1/CNGB1 expressed in Xenopus laevis oocytes assessed as blockade of cGMP-induced current at -50 mV holding potential by patch-clamp electrophysiology; format: cell-based; settings: oocyte; read-out: Kd(app)
# Procedure, shortened: (§1)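 Heteromeric retinal CNGA1 plus CNGB1 channels expressed in Xenopus laevis oocytes. Currents activated by 2 mM cGMP and recorded at both +50 and -50 mV. Apparent Kd taken by fitting current amplitudes to a single-binding-site block equation.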
# [2] = Inhibition of retinal rod CNGA1/CNGB1 expressed in Xenopus laevis oocytes assessed as blockade of cGMP-induced current at +50 mV holding potential by patch-clamp electrophysiology; format: cell-based; settings: oocyte; read-out: Kd(app); procedure, shortened: as §1
# [3] = system: Oocyte; assay: Ratio of tetracaine Kd(app) to compound Kd(app) for retinal rod CNGA1/CNGB1 expressed in Xenopus laevis oocytes; format: cell-based
# [4] = system: Oocyte; assay: Ratio of 2-(dimethylamino)ethyl 4-(octylamino)benzoate Kd(app) to compound Kd(app) for retinal rod CNGA1/CNGB1 expressed in Xenopus laevis oocytes; format: cell-based
# [5] = Ratio of Kd(app) for sodium channel to Kd(app) for retinal rod CNGA1/CNGB1
Compound,Kd [1] [nM],Kd [2] [nM],Ratio [3],Ratio [4],Ratio [5]
CCCCNc1ccc(C(=O)OCCN(C)C)cc1Cl,12800,3000,–,–,–
CCCCNc1ccc(C(=O)OCCN(C)C)cc1[N+](=O)[O-],19600,5500,–,–,–
CCCCCCCCNc1ccc(C(=O)OCCN(C)C)cc1OC,3000,1250,–,–,–
CCCCCCCCNc1ccc(C(=O)OCCN(C)C)cc1F,750,200,50,8,–
CCCCNc1ccc(C(=O)OCC[N+](C)(C)CCCNCCCN)cc1,–,–,–,–,100
CCCCCCCCNc1ccc(C(=O)OCCN(C)C)cc1[N+](=O)[O-],12600,8000,–,–,–
CCCCCCCCNc1ccc(C(=O)OCCN(C)C)cc1,1720,800,–,–,–
CCCCNc1ccc(C(=O)OCCN(C)C)cc1OC,18300,4300,–,–,–
CCCCCCCCNc1ccc(C(=O)OCCN(C)C)cc1Br,240,140,50,8,–
CCCCCCCCNc1ccc(C(=O)OCCN(C)C)cc1C,1410,500,–,–,–
CCCCCCCCNc1ccc(C(=O)OCCN(C)C)c(Cl)c1,220,100,50,8,–
CCCCNc1ccc(C(=O)OCCN(C)C)cc1C,28100,7800,–,–,–
CCCCCCCCNc1ccc(C(=O)OCCN(C)C)cc1Cl,380,140,50,8,–
